Calls of active or inactive are those of the source. No cut-off for these calls is given here.
What was measured:
LoVo [1] = test: Antiproliferative activity against human LoVo cells assessed as growth inhibition after 72 hrs by MTT assay; type: functional, cell-based
LoVo [2] = test: Antiproliferative activity against human doxorubicin-resistant LoVo cells overexpressing P-gp assessed as growth inhibition after 72 hrs by MTT assay; type: functional, cell-based
[3] = Inhibition of bovine brain tubulin polymerization after 20 mins by turbidimetric analysis; set-up: species or system Bos taurus
In short: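 Purified tubulin at 10 μM was used for the assembly (polymerization) inhibition assay. IC50 is the concentration inhibiting assembly.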

Tubulin (Homo sapiens) = Tubulin (Homo sapiens) (UniProt P68371+Q9H4B7+P0DPH7+P68366+Q13509+Q71U36+P04350+Q3ZCM7+P07437+P68363+Q9BQE3+Q6PEY2+Q13885+Q9BVA1+Q9BUF5); test: Induction of microtubule disassembly with spherical morphology in human HeLa cells at 10 nM after 24 hrs using DAPI-staining by fluorescence microscopy; type: cell-based
In short: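 HeLa cells were exposed to 10 or 100 nM compound for 24 or 48 h, then fixed. Microtubules were stained with FITC-conjugated anti-β-tubulin antibody and imaged by confocal/fluorescence microscopy at 60× magnification.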

HeLa [4] = test: Induction of morphological changes in human HeLa cells assessed as appearance of giant interphase with multiple nuclei of different sizes at 100 nM after 24 hrs using phalloidintetramethylrhodamine B isothiocyanate staining by microscopy; type: functional, cell-based
In short: (§1)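 HeLa cells were incubated with compound for 24 h. F-actin was stained with a phalloidin–tetramethylrhodamine B isothiocyanate conjugate and nuclei were counterstained with DAPI. Cells were then examined by fluorescence microscopy.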

HeLa [5] = test: Induction of morphological changes in human HeLa cells assessed as effect on arrangement and amount of F-actin at 10 nM after 24 hrs using phalloidintetramethylrhodamine B isothiocyanate staining by microscopy; type: functional, cell-based; in short: as §1
HeLa [6] = test: Cell cycle arrest in human HeLa cells assessed as increase of cell population at G2/M phase after 24 hrs using propidium iodide staining by flow cytometry; type: functional, cell-based
HeLa [7] = test: Cell cycle arrest in human HeLa cells assessed as decrease of cell population at S phase at 100 nM after 24 hrs using propidium iodide staining by flow cytometry; type: functional, cell-based
Jurkat [8] = test: Cell cycle arrest in human Jurkat cells assessed as increase of cell population at G2/M phase at 1 to 100 nM after 48 hrs using propidium iodide staining by flow cytometry; type: functional, cell-based
Jurkat [9] = test: Cell cycle arrest in human Jurkat cells assessed as decrease of cell population at G1 phase at 1 to 100 nM after 48 hrs using propidium iodide staining by flow cytometry; type: functional, cell-based
HeLa [10] = test: Induction of cell cycle arrest at G2/M phase in human HeLa cells assessed as decrease in phosphorylated Cdc2(Y15) expression at 10 to 100 nM after 48 hrs by Western blot analysis; type: functional, cell-based
In short: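 Immunoblot of HeLa lysates after 24 or 48 h of compound treatment at the indicated concentrations. Probed for cyclin B1, p-Cdc2 Y15 and Cdc25c. Slower-migrating Cdc25c bands were taken as a change in phosphorylation.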

HeLa [11] = test: Induction of apoptosis in human HeLa cells assessed as increase in propidium iodide-positive cells after 48 hrs by annexin-V-FITC and propidium iodide staining based flow cytometry; type: functional, cell-based
In short: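 Biparametric flow cytometry after annexin-V immunolabelling plus propidium iodide, separating live, early apoptotic, late apoptotic and necrotic cells; HeLa incubated for 24 or 48 h.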

HeLa [12] = test: Induction of apoptosis in human HeLa cells assessed as no change in mitochondrial potential at 100 nM after 48 hrs using JC-1 staining by flow cytometry; type: functional, cell-based
HeLa [13] = test: Induction of apoptosis in human HeLa cells assessed as decrease in Bcl2 expression at […] after 48 hrs by Western blot analysis; type: functional, cell-based
In short: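 Treated HeLa whole-cell lysates separated by SDS-PAGE and immunoblotted for PARP cleavage, Bcl-2, Bax, pro-caspase-9 and pro-caspase-2.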

HeLa [14] = test: Induction of apoptosis in human HeLa cells assessed as multinucleation at 10 uM after 24 to 48 hrs using Giemsa's staining by microscopic analysis; type: functional, cell-based
In short: (§2)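 Giemsa staining, then light-microscope examination of cell morphology. HeLa and Jurkat cells were exposed to compound for 24 and 48 h. Magnification 60×.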

HeLa [15] = test: Induction of apoptosis in human HeLa cells assessed as multinucleation at 100 uM after 24 to 48 hrs using Giemsa's staining by microscopic analysis; type: functional, cell-based; in short: as §2
HeLa [16] = test: Induction of apoptosis in human HeLa cells assessed as formation of large cells at 10 uM after 24 to 48 hrs using Giemsa's staining by microscopic analysis; type: functional, cell-based
In short: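 HeLa treated 48 h, Giemsa stained and examined by light microscopy at 60× magnification.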

HeLa [17] = test: Induction of apoptosis in human HeLa cells assessed as reduction in p53 expression at […] after 48 hrs by Western blot analysis; type: functional, cell-based
In short: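 Western blot of HeLa whole-cell lysates, separated by SDS-PAGE and probed with antibodies to p-γH2AX Ser139, p53 and p21waf/cip1. Cells were treated at the indicated concentrations for 24 or 48 h.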

HeLa [18] = test: Induction of apoptosis in human HeLa cells assessed as reduction in p21 expression at 10 to 100 nM after 24 hrs by Western blot analysis

IC50 (LoVo [1]): 700 pM
IC50 (LoVo [2]): 600 pM
IC50 [3]: 610000 pM
Activity (Tubulin (Homo sapiens)): Active
SMILES: CCOc1ccc(-c2sc(N)nc2-c2cc(OC)c(OC)c(OC)c2)cc1
Activity (HeLa [4]): Active
Activity (HeLa [5]): Active
Activity (HeLa [6]): Dose-dependent effect
Activity (HeLa [7]): Active
Activity (Jurkat [8]): Active
Activity (Jurkat [9]): Active
Activity (HeLa [10]): Active
Activity (HeLa [11]): Active
Activity (HeLa [12]): inactive
Activity (HeLa [13]): Active
Activity (HeLa [14]): Active
Activity (HeLa [15]): Active
Activity (HeLa [16]): Active
Activity (HeLa [17]): Active
Activity (HeLa [18]): Active

From ChEMBL document CHEMBL1799956, “Convergent synthesis and biological evaluation of 2-amino-4-(3',4',5'-trimethoxyphenyl)-5-aryl thiazoles as microtubule targeting agents” (J Med Chem, 2011)
